Reference: ChEMBL document CHEMBL4177657, “Structure-activity relationships of 2-substituted phenyl-N-phenyl-2-oxoacetohydrazonoyl cyanides as novel antagonists of exchange proteins directly activated by cAMP (EPACs)” (Bioorg Med Chem Lett, 2017)

Columns and labels:
[1] = biological target: T1, Rap guanine nucleotide exchange factor 3 (Homo sapiens, UniProt O95398); test: (§1) Antagonist activity at recombinant full length EPAC1 (unknown origin) assessed as inhibition of cAMP-mediated Rap1b-BODIPY GDP nucleotide exchange activity
T1 sequence (O95398 whole entry): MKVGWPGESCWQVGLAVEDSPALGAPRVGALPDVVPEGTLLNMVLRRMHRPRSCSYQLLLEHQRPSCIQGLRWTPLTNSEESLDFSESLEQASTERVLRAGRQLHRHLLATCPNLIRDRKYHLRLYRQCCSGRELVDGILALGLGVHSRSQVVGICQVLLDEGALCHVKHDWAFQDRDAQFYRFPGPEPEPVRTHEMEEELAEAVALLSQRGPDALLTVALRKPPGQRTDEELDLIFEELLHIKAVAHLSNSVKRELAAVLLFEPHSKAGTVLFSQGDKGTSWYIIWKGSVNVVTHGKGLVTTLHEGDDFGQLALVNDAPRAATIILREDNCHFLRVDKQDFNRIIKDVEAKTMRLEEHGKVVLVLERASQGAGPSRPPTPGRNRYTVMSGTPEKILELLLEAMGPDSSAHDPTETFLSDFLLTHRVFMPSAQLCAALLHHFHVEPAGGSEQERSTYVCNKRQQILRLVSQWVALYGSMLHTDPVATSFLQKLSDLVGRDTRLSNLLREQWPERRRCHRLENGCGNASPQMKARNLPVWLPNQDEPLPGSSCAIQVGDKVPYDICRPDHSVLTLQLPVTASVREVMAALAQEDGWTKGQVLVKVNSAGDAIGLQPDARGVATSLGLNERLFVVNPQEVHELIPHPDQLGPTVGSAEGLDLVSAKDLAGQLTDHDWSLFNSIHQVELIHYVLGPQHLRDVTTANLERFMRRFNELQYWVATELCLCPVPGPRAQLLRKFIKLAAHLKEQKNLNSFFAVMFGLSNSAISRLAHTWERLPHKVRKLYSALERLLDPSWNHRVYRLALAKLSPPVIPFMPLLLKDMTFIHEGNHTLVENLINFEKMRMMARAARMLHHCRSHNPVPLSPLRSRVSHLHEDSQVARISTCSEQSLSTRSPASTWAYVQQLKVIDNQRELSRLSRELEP
Outline: (§2)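 Guanine nucleotide exchange on Rap1b loaded with BODIPY-GDP (Rap1b-bGDP), catalysed by EPAC1 in the presence of 20 μM cAMP. Inhibitor is tested over a dose range. GEF activity is expressed as a normalized reaction rate constant, and IC50 is taken from the dose-response curves. Values are mean ± SE, n = 3.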

[2] = biological target: Rap guanine nucleotide exchange factor 4 (Homo sapiens, UniProt Q8WZA2); test: Antagonist activity at recombinant full length EPAC2 (unknown origin) assessed as inhibition of cAMP-mediated Rap1b-BODIPY GDP nucleotide exchange activity
Outline: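 Guanine nucleotide exchange on Rap1b loaded with bGDP, catalysed by EPAC2 in the presence of 20 μM cAMP and run across a compound dose range. Relative GEF activity is expressed as the normalized reaction rate constant.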

[3] = biological target: T2, Rap guanine nucleotide exchange factor 3 (Homo sapiens) (UniProt O95398); test: as §1; outline: as §2
T2 sequence (whole entry): T1 sequence (O95398 whole entry)

SMILES	IC50 [1]	IC50 [2]	inhibition [3]	inhibition [2]
C[C@@H]1CCc2c(cc(Br)c(F)c2Br)N1C=O	5.5 µM	17 µM	–	–
CC(C)(C)c1cc(C(=O)/C(C#N)=N/Nc2cccc(Cl)c2)no1	9.1 to 10.8 µM	4.4 to 8.9 µM	Dose-dependent effect	Dose-dependent effect
